The subject of assay [1] is Nakaseomyces glabratus. In words: Antifungal activity against Candida glabrata IFO0622 after 24 hrs by microdilution method. Type of assay: functional. Particulars: IFO0622, 24 h. The procedure, abridged:
(§1)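 CLSI broth microdilution run at 30°C instead of standard temperature; starting inoculum 1 × 10^3 to 3 × 10^3 cells/ml; DMSO under 1% final. Endpoints: MIC-0 = lowest concentration giving an optically clear well; MIC-2 = 50% drop versus drug-free control in absorbance at 570 nm with alamar blue redox indicator, used because treated cells clump.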

Assay [2] deals with Nakaseomyces glabratus. Nature of the assay: Antifungal activity against Candida glabrata ATCC 200918 after 24 hrs by microdilution method. The assay is classed as functional. As to conditions: ATCC 200918, 24 h. An outline of the steps:
as §1

Assay [3] relates to Candida tropicalis. Nature of the assay: Antifungal activity against Candida tropicalis ATCC 200956 after 24 hrs by microdilution method. Type of assay: functional. As to conditions: ATCC 200956, 24 h. The procedure, abridged:
as §1

Assay [4] has as its system Candida parapsilosis. In words: Antifungal activity against Candida parapsilosis IFO1396 after 24 hrs by microdilution method. Type of assay: functional. As to conditions: Lodderomyces parapsilosis, IFO1396, 24 h. The procedure, abridged: as §1
For assay [5], the system named is Trichosporon asahii. Nature of the assay: Antifungal activity against Trichosporon asahii ATCC 90039 after 24 hrs by microdilution method. As to conditions: ATCC 90039, 24 h. Type of assay: functional. An outline of the steps:
as §1

Assay [6] concerns Aspergillus terreus. Nature of the assay: Antifungal activity against Aspergillus terreus ATCC 28301 after 24 hrs by microdilution method. Type of assay: functional. Particulars: ATCC 28301, 24 h. An outline of the steps:
as §1

Assay [7] relates to Saccharomyces cerevisiae. In words: Fungicidal activity against Saccharomyces cerevisiae YPH500 after 24 hrs by microdilution method. Particulars: YPH500, 24 h. Type of assay: functional. The procedure, abridged: (§2)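 Fungicidal concentration: after the MIC plate read, 4 μl from each well transferred into 200 μl MOPS-buffered RPMI, incubated 24 h at 30°C; MFC = lowest drug concentration with no visible growth.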

Assay [8] deals with Candida tropicalis. In words: Fungicidal activity against Candida tropicalis TIMM0313 after 24 hrs by microdilution method. Type of assay: functional. As to conditions: TIMM0313, 24 h. The procedure, abridged: as §2
For assay [9], the system named is Candida albicans. In words: Inhibition of hyphal elongation of Candida albicans ATCC 24433 at 1 ug/ml after 6 hrs by microscopy. The assay is classed as functional, organism-based. An outline of the steps: (§3)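 Hyphae induced in HFM-7 medium (Lee's medium also used) on type I collagen-coated wells, drug 0, 1, 4 or 16 μg/ml; static culture at 37°C, viewed by light microscopy after 6 h or 24 h.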

The test system of assay [10] is Candida albicans. Nature of the assay: Inhibition of hyphal elongation of Candida albicans ATCC 24433 at 4 ug/ml after 24 hrs by microscopy. The assay is classed as functional, organism-based. An outline of the steps: as §3
Assay [11] concerns Candida albicans. In words: Inhibition of hyphal elongation of Candida albicans ATCC 24433 at 16 ug/ml after 24 hrs by microscopy. The assay is classed as functional, organism-based. The procedure, abridged:
as §3

Assay [12] deals with Staphylococcus aureus. Nature of the assay: Antibacterial activity against Staphylococcus aureus 209P. Type of assay: functional.
Assay [13] has as its system Saccharomyces cerevisiae. Nature of the assay: Inhibition of chitin synthesis in Saccharomyces cerevisiae AY-10 assessed as reduction in [14C]glucose incorporation at 0.078 to 1.25 ug/ml after 3 hrs. Type of assay: functional, organism-based. An outline of the steps: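 Exponential cells in RPMI 1640 at A595 about 0.6, pulse-labelled with [14C]glucose 2 μCi/ml plus drug at 30°C, sampled at 1 and 3 h. Cell wall fractionated: mannan from 3% NaOH extracts at 80°C by Fehling's reaction; residue digested with Zymolyase 100T (1 mg/ml), insoluble part = chitin; β-1,3-glucan = total glucan minus dialysed β-1,6-glucan. Scintillation counting; % change versus untreated.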

Assay [14] deals with Saccharomyces cerevisiae. In words: Fungicidal activity against Saccharomyces cerevisiae AY-10-R11 mutant after 24 hrs by microdilution method. The assay is classed as functional. As to conditions: AY-10-R11, 24 h.
Assay [15] relates to Escherichia coli. Nature of the assay: Antibacterial activity against Escherichia coli NIHJ. Type of assay: functional.
Assay [16] concerns Nakaseomyces glabratus. Nature of the assay: Fungistatic activity aganist Candida glabrata IFO0622assessed as growth inhibition at 1 to 16 ug/ml by time-kill study. As to conditions: IFO0622. The assay is classed as functional, organism-based. The procedure, abridged:
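Exponentially growing cells suspended at 1 × 10^4 cells/ml in RPMI 1640 with or without drug, shaken gently at 30°C; samples taken at 2, 4, 8, 24 and 48 h, diluted and spread on SDA, colonies counted after overnight incubation at 30°C to give viable cell numbers.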

Converted amounts (≈) assume the structure as drawn. The source made the active and inactive calls. The calls are words filed in the database; no cut-off is given here.

For `CCc1c(C)c(C#N)c2nc3ccccc3n2c1NCCN(CC)CC`, the MIC was 2 µg/mL (≈ 5.72 µM) in assay [1]; 4 µg/mL (≈ 11.4 µM) in assay [2]; 1 µg/mL (≈ 2.86 µM) in assay [3]; more than 32 µg/mL in [4]; more than 32 µg/mL in [5]; more than 32 µg/mL in assay [6]. The MIC in assay [12] was more than 32 µg/mL; in assay [14], 8 µg/mL (≈ 22.9 µM); in [15], more than 32 µg/mL. Also, the MIC50 in [1] was 1 µg/mL (≈ 2.86 µM); in assay [2] it was 4 µg/mL (≈ 11.4 µM); in assay [3] it was 1 µg/mL (≈ 2.86 µM); in assay [4] it was 4 µg/mL (≈ 11.4 µM); in [5], more than 32 µg/mL; in assay [6], more than 32 µg/mL. The MFC in assay [7] and in assay [8] was more than 32 µg/mL each time. Besides, the inhibition entry in assay [9], in assay [10] and in [11] was “Active” in each case. The inhibition result in [13] is “inactive”. In assay [16], the Activity result is “Dose-dependent effect”.
